Test results from ChEMBL document CHEMBL1649236, “The structure of the dizinc subclass B2 metallo-beta-lactamase CphA reveals that the second inhibitory zinc ion binds in the histidine site” (Antimicrob Agents Chemother, 2009).

Tests used:
Aeromonas hydrophila [1] = experiment: Activity of Aeromonas hydrophila metallo-betalactamase CphA N233A mutant expressed in Escherichia coli BL21(DE3) by spectrophotometric analysis in presence of < 0.4 uM zinc ions
Procedure, shortened: (§1)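 Steady-state kinetics (kcat, Km, kcat/Km) at 30°C in 15 mM cacodylate pH 6.5, no added Zn2+ (free [Zn2+] < 0.4 µM), enzyme as the mono-zinc form (one Zn per molecule). Substrates imipenem, nitrocefin and CENTA. N233A mutant from E. coli BL21 (DE3) pLysS Star, purified to homogeneity, mass checked by ESI-MS. Standard errors below 10%.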

Aeromonas hydrophila [2] = experiment: Ratio of Kcat to Km for Aeromonas hydrophila metallo-betalactamase CphA N233A mutant expressed in Escherichia coli BL21(DE3) by spectrophotometric analysis in presence of < 0.4 uM zinc ions; procedure, shortened: as §1

| SMILES | Km (Aeromonas hydrophila [1]) [µM] | kcat (Aeromonas hydrophila [1]) [s⁻¹] | kcat/Km (Aeromonas hydrophila [2]) [M⁻¹ s⁻¹] |
| --- | --- | --- | --- |
| O=C(Cc1cccs1)N[C@@H]1C(=O)N2C(C(=O)O)=C(/C=C/c3ccc([N+](=O)[O-])cc3[N+](=O)[O-])CS[C@H]12 | 55 | 0.03 | 520 |
| C[C@@H](O)[C@H]1C(=O)N2C(C(=O)O)=C(SCCNC=N)C[C@H]12 | > 1000 | > 700 | 700000 |
| O=C(Cc1cccs1)N[C@@H]1C(=O)N2C(C(=O)O)=C(CSc3ccc([N+](=O)[O-])c(C(=O)O)c3)CS[C@H]12 | 14 | 0.0035 | 250 |
